ChEMBL document CHEMBL4715794, “Design, Synthesis, and Biological Evaluation of Novel Cyclic Adenosine-Inosine Monophosphate (cAIMP) Analogs That Activate Stimulator of Interferon Genes (STING)” (J Med Chem, 2016)
The source made the active and inactive calls. No cut-off for these calls is given here.

What was measured:
RAW [1] = assay: Induction of type I IFN production in mouse RAW-Lucia ISG-KO-STING cells at 0.08 to 60 ug/ml incubated for 48 hrs by luciferase reporter gene assay; type: functional, cell-based; details: dose 0.08-60 µg/ml
[2] = molecular target: T1, Stimulator of interferon genes protein (Mus musculus, UniProt Q3TBT3); assay: Activation of STING in mouse RAW-Lucia ISG cells assessed as induction of type I IFNs stimulation by measuring induction of IRF pathway incubated for 48 hrs by luciferase reporter gene assay; type: cell-based
T1 sequence (Q3TBT3 whole entry): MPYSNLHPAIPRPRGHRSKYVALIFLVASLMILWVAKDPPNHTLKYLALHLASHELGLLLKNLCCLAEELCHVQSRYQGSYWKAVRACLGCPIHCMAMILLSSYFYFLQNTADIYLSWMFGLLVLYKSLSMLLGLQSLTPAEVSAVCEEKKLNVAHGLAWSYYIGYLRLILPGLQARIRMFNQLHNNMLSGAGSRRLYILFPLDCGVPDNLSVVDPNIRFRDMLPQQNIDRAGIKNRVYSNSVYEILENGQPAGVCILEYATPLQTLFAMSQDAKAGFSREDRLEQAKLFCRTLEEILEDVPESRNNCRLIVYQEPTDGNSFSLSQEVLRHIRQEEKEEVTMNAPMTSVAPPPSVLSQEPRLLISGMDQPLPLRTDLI
Summary of the method: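 Cells (~100,000/well) stimulated 48 h at 37 °C, 5% CO2, with saline vehicle or compound in saline at seven concentrations. Luciferase reporter read with Quanti-Luc. EC50 from log(agonist) dose-response fit; mean ± SD of three independent experiments.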

[3] = molecular target: T2, Stimulator of interferon genes protein (Mus musculus) (UniProt Q3TBT3); assay: Activation of STING in mouse RAW-Lucia ISG cells assessed as induction of type I IFNs stimulation by measuring induction of IRF pathway incubated for 48 hrs by luciferase reporter gene assay relative to 2',3'-cGAMP; type: cell-based; details: filed as activator
T2 sequence (whole entry): T1 sequence (Q3TBT3 whole entry)
Summary of the method: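 RAW-Lucia ISG cells (~100,000/well), 48 h at 37 °C, 5% CO2, compound in saline at seven concentrations, Quanti-Luc luciferase read-out. Emax taken as fitted top plateau, normalized to the 2',3'-cGAMP response in each assay; mean percentage ± SD of three independent experiments.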

[4] = molecular target: T3, Stimulator of interferon genes protein (Homo sapiens, UniProt Q86WV6); assay: Activation of STING in human blood assessed as induction of type I IFNs incubated for 18 to 20 hrs by QUANTI-Blue assay; type: tissue-based
[5] = Stability in presence of snake venom phosphodiesterase assessed as parent compound remaining level at 7 ug incubated for 2 hrs by HPLC analysis; type: ADME; details: in vitro, at 7 µg
Summary of the method: (§1)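 7 µg of each CDN incubated at 37 °C in a water bath with 21 µL of enzyme solution (160 µg snake venom phosphodiesterase in PBS with 0.6 mM MgCl2), with water as the no-enzyme control. Aliquots were taken at time points from 0 to 2 h, heated at 100 °C for 2 min, frozen, then injected onto a C18 UHPLC column with UV detection to follow the parent compound.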

[6] = Stability in presence of snake venom phosphodiesterase assessed as parent compound remaining level at 7 ug incubated for >2 hrs by HPLC analysis; type: ADME; details: at 7 µg
RAW [7] = assay: Induction of type I IFN production in mouse RAW-Lucia ISG-KO-STING cells at 0.08 to 100 ug/ml incubated for 48 hrs by luciferase reporter gene assay; type: functional, cell-based; details: dose 0.08-100 µg/ml
Nuclease P1 [8] = molecular target: T4, Nuclease P1 (Penicillium citrinum, UniProt P24289); assay: Stability in presence of nuclease P1 assessed as parent compound remaining level at 7 ug incubated for 2 hrs by HPLC analysis; type: ADME; details: at 7 µg; for Stabilty: in vitro, 2 h
T4 sequence (P24289 whole entry): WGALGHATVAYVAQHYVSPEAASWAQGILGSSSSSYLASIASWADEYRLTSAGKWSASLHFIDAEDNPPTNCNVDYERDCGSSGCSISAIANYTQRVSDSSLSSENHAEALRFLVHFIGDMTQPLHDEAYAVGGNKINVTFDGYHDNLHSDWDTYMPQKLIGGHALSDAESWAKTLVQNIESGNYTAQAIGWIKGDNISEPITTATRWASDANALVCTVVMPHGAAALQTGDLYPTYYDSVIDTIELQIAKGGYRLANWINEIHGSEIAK
Summary of the method: (§2)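 7 µg CDN incubated at 37 °C with 2.5 mU NP1 in 30 mM acetate buffer, 2 mM ZnCl2, pH 5.3 (water control). Aliquots taken from 0 to 2 h, heated 100 °C for 2 min, frozen, then analysed by reverse-phase UPLC with UV detection.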

[9] = molecular target: T3, Stimulator of interferon genes protein; assay: Activation of STING in human blood assessed as increase in IL-1 production at 10 ug/ml incubated for 18 to 20 hrs by QUANTI-Blue assay; type: tissue-based; details: filed as activator, time 18-20 hrs
Summary of the method: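 Whole blood from healthy donors, diluted 1:2 in RPMI with sodium pyruvate, incubated 18–20 h at 37 °C with CDN in saline. Supernatants assayed on HEK-Blue IL-1R reporter cells (~50,000/well, ~20 h, 37 °C), SEAP read with QUANTI-Blue. Fold induction over unstimulated; mean of fifteen donors over three experiments.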

Nuclease P1 [10] = molecular target: T4, Nuclease P1; assay: Stability in presence of nuclease P1 assessed as half life at 7 ug incubated for 2 hrs by HPLC analysis; type: ADME; details: nuclease P1 (isolated enzyme), dose 7 µg; summary of the method: as §2
[11] = system: snake venom phosphodiesterase; assay: (§3) Stability in presence of snake venom phosphodiesterase assessed as parent compound degradation at 7 ug incubated for 2 hrs by HPLC analysis; type: ADME; details: snake venom phosphodiesterase, read-out: Drug degradation; summary of the method: as §1
[12] = molecular target: T5, ENPP1 (ectonucleotide pyrophosphatase/phosphodiesterase family member 1) (Homo sapiens, UniProt P22413); assay: Stability in presence of ENPP1 ( unknown origin) assessed as half life by HPLC analysis; details: ENPP1 (isolated enzyme, unknown origin)
T5 sequence (P22413 whole entry): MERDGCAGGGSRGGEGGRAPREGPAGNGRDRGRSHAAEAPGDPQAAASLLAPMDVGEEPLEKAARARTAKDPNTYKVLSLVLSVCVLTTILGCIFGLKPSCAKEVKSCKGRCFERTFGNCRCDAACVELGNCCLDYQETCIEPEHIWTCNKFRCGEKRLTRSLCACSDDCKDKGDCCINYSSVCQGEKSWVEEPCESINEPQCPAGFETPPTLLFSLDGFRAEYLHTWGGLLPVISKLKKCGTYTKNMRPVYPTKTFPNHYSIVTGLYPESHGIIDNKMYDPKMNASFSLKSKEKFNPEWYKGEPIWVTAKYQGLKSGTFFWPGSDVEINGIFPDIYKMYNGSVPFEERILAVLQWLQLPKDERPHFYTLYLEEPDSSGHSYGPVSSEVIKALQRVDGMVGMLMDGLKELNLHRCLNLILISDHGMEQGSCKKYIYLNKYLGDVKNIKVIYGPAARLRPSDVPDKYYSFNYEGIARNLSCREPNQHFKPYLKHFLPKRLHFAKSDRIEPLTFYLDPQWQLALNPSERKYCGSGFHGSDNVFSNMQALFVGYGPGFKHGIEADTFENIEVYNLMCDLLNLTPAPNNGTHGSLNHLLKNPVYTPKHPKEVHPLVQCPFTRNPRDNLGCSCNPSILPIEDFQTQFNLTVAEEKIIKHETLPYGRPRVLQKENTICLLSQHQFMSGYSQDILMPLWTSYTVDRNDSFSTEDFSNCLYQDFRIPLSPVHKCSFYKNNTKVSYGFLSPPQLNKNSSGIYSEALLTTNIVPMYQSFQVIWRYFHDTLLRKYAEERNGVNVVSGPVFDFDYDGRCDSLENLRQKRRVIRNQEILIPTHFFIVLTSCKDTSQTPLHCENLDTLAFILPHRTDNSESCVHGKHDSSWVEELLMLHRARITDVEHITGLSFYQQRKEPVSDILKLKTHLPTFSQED

[13] = as §3; type: ADME; details: in vivo, 2 h; summary of the method: as §1

T3 sequence (Q86WV6 whole entry): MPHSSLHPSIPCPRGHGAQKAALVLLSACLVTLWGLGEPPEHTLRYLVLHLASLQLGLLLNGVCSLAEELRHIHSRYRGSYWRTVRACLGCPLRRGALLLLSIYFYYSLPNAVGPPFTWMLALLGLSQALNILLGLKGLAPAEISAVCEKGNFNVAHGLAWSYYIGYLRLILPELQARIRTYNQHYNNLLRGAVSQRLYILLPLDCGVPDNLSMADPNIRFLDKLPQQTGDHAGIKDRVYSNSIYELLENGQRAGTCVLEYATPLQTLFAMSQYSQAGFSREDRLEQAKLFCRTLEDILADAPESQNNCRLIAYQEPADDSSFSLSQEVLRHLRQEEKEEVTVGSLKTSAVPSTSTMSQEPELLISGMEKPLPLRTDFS

SMILES	Activity (RAW [1])	EC50 [2] [µM]	Emax [3] [%]	EC50 [4] [µM]	Stabilty [5]	also measured
Nc1ncnc2c1ncn2[C@@H]1O[C@@H]2COP(=O)(O)O[C@H]3C[C@H](n4cnc5c(O)ncnc54)O[C@@H]3COP(=O)(O)O[C@H]2[C@H]1F	inactive	9.1	99	3.6		
Nc1ncnc2c1ncn2[C@H]1C[C@@H]2OP(=O)(O)OC[C@H]3O[C@@H](n4cnc5c(O)ncnc54)[C@H](F)[C@@H]3OP(=O)(O)OC[C@H]2O1	inactive	5	93	2.8	Stable	
Nc1ncnc2c1ncn2[C@H]1C[C@@H]2OP(=O)(S)OC[C@H]3O[C@@H](n4cnc5c(O)ncnc54)[C@H](F)[C@@H]3OP(=O)(S)OC[C@H]2O1 (stereo partly specified)	inactive	2.2	83	4.7	Stable	Stabilty [6]: Stable
Cc1ccc2c(=O)c3cccc(CC(=O)O)c3oc2c1C						Activity (RAW [7]): inactive
Nc1ncnc2c1ncn2[C@@H]1O[C@@H]2COP(=O)(S)O[C@H]3[C@@H](F)[C@H](n4cnc5c(O)ncnc54)O[C@@H]3COP(=O)(S)O[C@H]2[C@H]1F (stereo partly specified)	inactive	0.6	104	0.4	Stable	Stabilty (Nuclease P1 [8]): Stable; Activity [9]: Active; Stabilty [6]: Stable
Nc1ncnc2c1ncn2[C@@H]1O[C@@H]2COP(=O)(O)O[C@H]3[C@@H](O)[C@H](n4cnc5c(O)ncnc54)O[C@@H]3COP(=O)(O)O[C@@H]1[C@@H]2O	inactive		85			
Nc1ncnc2c1ncn2[C@H]1C[C@@H]2OP(=O)(O)OC[C@H]3O[C@@H](n4cnc5c(O)ncnc54)C[C@@H]3OP(=O)(O)OC[C@H]2O1	inactive	11.6	91	9.9	Stable	half-life at 7 ug (Nuclease P1 [10]): 5.7 min; metabolised at 2 h, 7 ug [11]: < 40%
Nc1ncnc2c1ncn2[C@@H]1O[C@@H]2COP(=O)(O)O[C@H]3[C@@H](F)[C@H](n4cnc5c(O)ncnc54)O[C@@H]3COP(=O)(O)O[C@H]2[C@H]1F	inactive	5.1	90	0.7	Stable	Stabilty (Nuclease P1 [8]): Stable; Activity [9]: Active
Nc1nc2c(ncn2[C@@H]2O[C@@H]3COP(=O)(O)O[C@H]4[C@@H](O)[C@H](n5cnc6c(N)ncnc65)O[C@@H]4COP(=O)(O)O[C@@H]2C3)c(=O)[nH]1						half-life [12]: 60 min
Nc1ncnc2c1ncn2[C@@H]1O[C@@H]2COP(=O)(O)O[C@H]3[C@@H](O)[C@H](n4cnc5c(O)ncnc54)O[C@@H]3COP(=O)(O)O[C@H]2[C@H]1O	inactive		107			half-life at 7 ug (Nuclease P1 [10]): 23.1 min; Stabilty [13]: Unstable
Nc1ncnc2c1ncn2[C@@H]1O[C@@H]2COP(=O)(O)O[C@@H]3[C@H](O)[C@@H](COP(=O)(O)O[C@@H]1[C@@H]2O)O[C@H]3n1cnc2c(O)ncnc21	inactive		95			
Nc1nc2c(ncn2[C@@H]2O[C@@H]3COP(=O)(O)O[C@H]4[C@@H](O)[C@H](n5cnc6c(N)ncnc65)O[C@@H]4COP(=O)(O)O[C@@H]2[C@@H]3O)c(=O)[nH]1	inactive				Stable	remaining at 2 h, 7 ug (Nuclease P1 [8]; nuclease P1 (isolated enzyme), time 2 hrs, read-out: Stabilty): 83%; half-life [12]: 60 min
Nc1ncnc2c1ncn2[C@@H]1O[C@@H]2COP(=O)(S)O[C@H]3[C@@H](O)[C@H](n4cnc5c(O)ncnc54)O[C@@H]3COP(=O)(S)O[C@H]2[C@H]1O (stereo partly specified)	inactive	4	115	10.6	Stable	Stabilty (Nuclease P1 [8]): Stable
Nc1ncnc2c1ncn2[C@@H]1O[C@@H]2COP(=O)(O)O[C@@H]3[C@H](O)[C@@H](COP(=O)(O)O[C@H]2[C@H]1O)O[C@H]3n1cnc2c(=O)[nH]cnc21	inactive	6.1	85			half-life at 7 ug (Nuclease P1 [10]): 7.1 min
